# Measurements taken from ChEMBL document CHEMBL4680120, “Novel anti-Alzheimer phenol-lipoyl hybrids: Synthesis, physico-chemical characterization, and biological evaluation” (Eur J Med Chem, 2020).
# Active and inactive are the calls of the source. No cut-off for these calls is given here.
# What was measured:
# Erythrocyte [1] = assay: Cytoprotective activity against H2O2-induced oxidative damage in human RBC assessed as restoration of antioxidant activity at 50 to 100 uM measured after 72 hrs by TAC assay relative to control; assay type: functional; conditions: dose 50-100 µM
# SH-SY5Y [2] = assay: Neuroprotective activity against amyloid beta (1 to 42)-induced toxicity in human SH-SY5Y cells assessed as decrease in PSENEN mRNA expression at IC50 measured after 48 hrs by SYBR green dye based RT-qPCR analysis; assay type: functional, cell-based
# Procedure, shortened: (§1)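 Differentiated SH-SY5Y cells in 6-well plates treated 48 h with Aβ1-42 (20 μM) with or without hybrid. mRNA of AD-related genes measured by RT-qPCR, normalized to β-actin. Expressed as fold change versus untreated cells. Triplicate experiments.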
# Erythrocyte [3] = assay: Cytoprotective activity against H2O2-induced oxidative damage in human RBC assessed as recovery of H2O2-induced cell death at 50 to 100 uM measured after 72 hrs by LDH release assay relative to control; assay type: functional; conditions: dose 50-100 µM
# Procedure, shortened: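 Heparinised human whole blood cultured in phytohemagglutinin-containing chromosome medium and co-incubated with hybrids and H2O2 at 37C for 72 h. LDH released into the culture medium was measured with a commercial kit. Triton X-100 served as positive control, with untreated cultures as reference. Cytoprotection was expressed as viability relative to control.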
# [4] = Stability in simulated intestinal fluid at pH 6.8 assessed as hydrolysis measured immediately in presence of pancreatin by HPLC analysis; assay type: ADME; conditions: simulated gi fluid
# Procedure, shortened: (§2)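 Incubation in simulated gastric fluid (pH 1.2, pepsin) or simulated intestinal fluid (pH 6.8, pancreatin). Aliquots deproteinized with ice-cold acetonitrile, centrifuged at 4°C and 12000 rpm for 10 min, filtered, analyzed by HPLC. RD% = (Ci − Cf)/Ci × 100. Stable if RD < 5%. Means of three experiments.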
# SH-SY5Y [5] = assay: Neuroprotective activity against amyloid beta (1 to 42)-induced toxicity in human SH-SY5Y cells assessed as increase in cell viability at 1 to 250 mg/l measured after 48 hrs by MTT assay; assay type: functional, cell-based; conditions: dose 1-250 mg/L
# Procedure, shortened: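 SH-SY5Y cells grown in DMEM/F12 with 10% FBS and differentiated with retinoic acid (10 μM), seeded at 1×10^4 per well and cultured 24 h. Cells were given hybrids at 1–250 mg/L with or without Aβ1-42 (20 μM) for 48 h. MTT (5 mg/mL) added for 4 h at 37°C, DMSO solubilization, read at 570/630 nm. LDH read at 450 nm. Five independent experiments.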
# Erythrocyte [6] = assay: Antioxidant activity in human RBC assessed as increase in total antioxidant capacity level up to 400 ug/ml measured after 72 hrs relative to control; assay type: functional; conditions: dose microg/ml <=400
# SH-SY5Y [7] = assay: Neuroprotective activity against amyloid beta (1 to 42)-induced apoptosis in human SH-SY5Y cells assessed as necrotic cells at IC50 measured after 48 hrs by Annexin-V/Propidium iodide staining based flow cytometry (reference value: 6.99%); assay type: functional
# [8] = Stability in simulated gastric fluid at pH 1.2 assessed as relative difference measured after 60 mins in presence of pepsin by HPLC analysis; assay type: ADME; conditions: isolated protein, pH 1.2, 1 h; procedure, shortened: as §2
# SH-SY5Y [9] = assay: Neuroprotective activity against amyloid beta (1 to 42)-induced toxicity in human SH-SY5Y cells assessed as decrease in APP mRNA expression at IC50 measured after 48 hrs by SYBR green dye based RT-qPCR analysis; assay type: functional, cell-based; procedure, shortened: as §1
# [10] = Stability in simulated intestinal fluid at pH 6.8 assessed as relative difference measured after 120 mins in presence of pancreatin by HPLC analysis; assay type: ADME; conditions: simulated gi fluid, pH 6.8, 2 h; procedure, shortened: as §2
# [11] = Stability in simulated intestinal fluid at pH 6.8 assessed as relative difference measured after 60 mins in presence of pancreatin by HPLC analysis; assay type: ADME; conditions: simulated gi fluid, pH 6.8, 1 h; procedure, shortened: as §2
# [12] = Stability in simulated intestinal fluid at pH 6.8 assessed as relative difference measured after 30 mins in presence of pancreatin by HPLC analysis; assay type: ADME; conditions: simulated gi fluid, pH 6.8, 0.5 h; procedure, shortened: as §2
# [13] = Stability in simulated intestinal fluid at pH 6.8 assessed as relative difference measured after 15 mins in presence of pancreatin by HPLC analysis; assay type: ADME; conditions: simulated gi fluid, pH 6.8, 0.25 h; procedure, shortened: as §2
# [14] = Stability in simulated intestinal fluid at pH 6.8 assessed as relative difference measured after 180 mins in presence of pancreatin by HPLC analysis; assay type: ADME; conditions: simulated gi fluid, pH 6.8, 3 h; procedure, shortened: as §2
# [15] = Solubility of compound in water by HPLC analysis; assay type: physicochemical
Compound,Activity (Erythrocyte [1]) [%],Activity (SH-SY5Y [2]),Activity (Erythrocyte [3]) [%],Stabilty [4],Activity (SH-SY5Y [5]),Activity (Erythrocyte [6]) [%],Activity (SH-SY5Y [7]) [%],fold change (FC) [8] [%],Activity (SH-SY5Y [9]),fold change (FC) [10] [%],fold change (FC) [11] [%],fold change (FC) [12] [%],fold change (FC) [13] [%],fold change (FC) [14] [%],solubility [15] [µg/mL]
O=C(CCCCC1CCSS1)NCCCCCOC(=O)Cc1ccc(O)c(O)c1 (configuration not stated),79.2,Active,0.4,Unstable,Active,32.3,1.04,100,Active,–,–,–,–,–,–
COc1cc(/C=C/C(=O)NCCCNC(=O)CCCCC2CCSS2)ccc1O (configuration not stated),–,Active,0.4,–,Active,6.7,1.13,1.78,Active,2.5,1.04,0.86,0.54,3.46,49
